ChEMBL document CHEMBL1159358, “Cytotoxic prenylflavanones from Taiwanese propolis” (J Nat Prod, 2003)
Values after ≈ are worked out from the molar mass of the structure shown. Active and inactive are the calls of the source. The rule behind the calls is not given here.

What was measured:
HL-60 [1] = assay: Cytotoxicity against human HL60 cells after 24 hrs by trypan blue exclusion assay; format: functional, cell-based; conditions: HL-60, 24 h
Summary of the method: (§1)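 HL-60 cells grown in RPMI 1640 with 10% FBS and 1% penicillin/streptomycin, 37 °C, 5% CO2. Seeded at 1 × 10^5 cells/well and exposed to various compound concentrations for 24 h. Cells counted; viability by trypan blue exclusion.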

C6 [2] = assay: Cytotoxicity against rat C6 cells after 24 hrs by trypan blue exclusion assay; format: functional, cell-based; conditions: C6, 24 h
Summary of the method: (§2)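 Human melanoma and C6 glioma cells grown in DMEM with 10% FBS and 1% penicillin/streptomycin, 37 °C, 5% CO2. Seeded at 1 × 10^5 cells/well and exposed to various compound concentrations for 24 h. Cells counted; viability by trypan blue exclusion.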

[3] = tested on: Radical scavenging activity; assay: Antioxidant activity against DPPH radical scavenging activity at 3.125 ug/ml; format: functional
Summary of the method: (§3)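 Scavenging of DPPH radical: sample in methanol (3.125, 6.25, 12.5, 25.0 µg/mL final) mixed 1:1 with 0.15 mM DPPH in methanol; absorbance change at 517 nm followed for 1 min. Percent scavenged = 100 × (A0 − Ai)/A0, A0 being initial DPPH absorbance.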

[4] = tested on: Radical scavenging activity; assay: Antioxidant activity against DPPH radical scavenging activity at 6.25 ug/ml; format: functional; summary of the method: as §3
[5] = tested on: Radical scavenging activity; assay: Antioxidant activity against DPPH radical scavenging activity at 12.5 ug/ml; format: functional; summary of the method: as §3
[6] = tested on: Radical scavenging activity; assay: Antioxidant activity against DPPH radical scavenging activity at 25 ug/ml; format: functional; summary of the method: as §3
[7] = tested on: Radical scavenging activity; assay: Antioxidant activity against DPPH radical scavenging activity; format: functional; summary of the method: as §3
Melanoma cell [8] = assay: Cytotoxicity against human Melanoma cells after 24 hrs by trypan blue exclusion assay; format: functional, cell-based; summary of the method: as §2
HL-60 [9] = assay: Cytotoxicity against human HL60 cells at >15 ug/ml after 24 hrs by trypan blue exclusion assay; format: functional, cell-based; summary of the method: as §1
C6 [10] = assay: Cytotoxicity against rat C6 cells at >15 ug/m after 24 hrs by trypan blue exclusion assay; format: functional, cell-based; summary of the method: as §2
Melanoma cell [11] = assay: Induction of apoptosis in human Melanoma cells assessed as accumulation at subG1 at 15 uM after 12 hrs by flow cytometry analysis; format: functional; conditions: in the assay text read “15 ug/mL” for “15 uM”
Summary of the method: (§4)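 Melanoma cells (1 × 10^6 per 60 mm dish) preincubated 12 h, then exposed to 15 µg/mL compound or DMSO for 0, 3, 6, 12 or 24 h. Cells fixed in ice-cold ethanol at −20 °C overnight, treated with Triton X-100/RNase A 30 min at 37 °C, stained with propidium iodide. Sub-G1 (lower DNA content) fraction measured by flow cytometry.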

Melanoma cell [12] = assay: Induction of apoptosis in human Melanoma cells assessed as accumulation at subG1 at 15 uM after 24 hrs by flow cytometry analysis; format: functional; conditions: in the assay text read “15 ug/mL” for “15 uM”; summary of the method: as §4
HL-60 (Homo sapiens) = assay: Induction of apoptosis in human HL-60 cells assessed as DNA fragmentation at 5 ug/ml after 24 hrs by agarose gel electrophoresis
Melanoma cell [13] = assay: Induction of apoptosis in human Melanoma cells assessed as accumulation at subG1 at 15 ug/mL after 3 hrs by flow cytometry analysis
Melanoma cell [14] = assay: Induction of apoptosis in human Melanoma cells assessed as accumulation at subG1 at 15 ug/mL after 6 hrs by flow cytometry analysis

Row | SMILES | IC50 (HL-60 [1]) | IC50 (C6 [2]) | Activity [3] | Activity [4] | Activity [5] | Activity [6] | IC50 [7] | IC50 (Melanoma cell [8]) | Activity (HL-60 [9]) | Activity (C6 [10]) | Activity (Melanoma cell [11]) | Activity (Melanoma cell [12]) | Activity (HL-60 (Homo sapiens)) | Activity (Melanoma cell [13]) | Activity (Melanoma cell [14])
1 | C/C(=C\Cc1cc([C@@H]2CC(=O)c3c(O)cc(O)cc3O2)cc(O)c1O)CCCC(C)(C)O [PROPOLIN B] | 7.5 µg/mL (≈ 16.9 µM) | 4 µg/mL (≈ 9.04 µM) | 18.3% | 36.7% | 85.7% | 94.7% | 9 µg/mL (≈ 20.3 µM) | 7.5 µg/mL (≈ 16.9 µM) |  |  |  |  |  |  | 
2 | O=C(/C=C/c1ccc(O)c(O)c1)OCCc1ccccc1 |  |  | 39.1% | 85.5% | 98.5% | 99.8% |  |  |  |  |  |  |  |  | 
3 | C/C(=C/Cc1c([C@@H]2CC(=O)c3c(O)cc(O)cc3O2)ccc(O)c1O)CCCC(C)(C)O [PROPOLIN A] | 7.5 µg/mL (≈ 16.9 µM) | 3.5 µg/mL (≈ 7.91 µM) | 36% | 72.2% | 92.1% | 99.5% | 5 µg/mL (≈ 11.3 µM) | 6 µg/mL (≈ 13.6 µM) | Active | Active | 23.93% | 40.95% | Active | 15.01% | 15.22%
